Laboratory results taken from ChEMBL document CHEMBL4152346, “Sulfonamido-2-arylbenzoxazole GroEL/ES Inhibitors as Potent Antibacterials against Methicillin-Resistant Staphylococcus aureus (MRSA)” (J Med Chem, 2018).
Activity calls are given as the source filed them.

How the values were obtained:
Assay type in all cases: functional, organism-based
Klebsiella pneumoniae = test: Antibacterial activity against Klebsiella pneumoniae ATCC 13883 after 6 to 8 hrs
How it was run: (§1)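 Stagnant liquid-culture proliferation assay at 37°C in broth cation-adjusted with 25 mg/L Ca²⁺ and 12.5 mg/L Mg²⁺, with compounds stamped into the wells. […] OD600 turbidity was read at 6–8 h (K. pneumoniae, E. cloacae, P. aeruginosa) or 24 h (A. baumannii). EC50 came from non-linear regression, averaged in log form over replicates.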

Acinetobacter baumannii = test: Antibacterial activity against Acinetobacter baumannii ATCC 19606 after 24 hrs; settings: ATCC 19606 = CIP 70.34 = JCM 6841; how it was run: as §1
Pseudomonas aeruginosa = test: Antibacterial activity against Pseudomonas aeruginosa ATCC 10145 after 6 to 8 hrs; how it was run: as §1
Enterobacter cloacae = test: Antibacterial activity against Enterobacter cloacae subsp. cloacae ATCC 13047 after 6 to 8 hrs; how it was run: as §1

Measured: Activity

O=S(=O)(Nc1ccc(-c2nc3cc(NS(=O)(=O)c4cccc(Cl)c4)ccc3o2)cc1)c1cccc(Cl)c1
inactive: all assays above

O=S(=O)(Nc1ccc(-c2nc3cc(NS(=O)(=O)c4cccc5nonc45)ccc3o2)cc1)c1cccc2nonc12
inactive: all assays above

COc1cccc(S(=O)(=O)Nc2ccc(-c3nc4cc(NS(=O)(=O)c5cccc(OC)c5)ccc4o3)cc2)c1
inactive: all assays above

COC(=O)c1cccc(S(=O)(=O)Nc2ccc(-c3nc4cc(NS(=O)(=O)c5cccc(C(=O)OC)c5)ccc4o3)cc2)c1
inactive: all assays above

O=S(=O)(Nc1ccc(-c2nc3cc(NS(=O)(=O)c4cccc5ccccc45)ccc3o2)cc1)c1cccc2ccccc12
inactive: all assays above

O=C(O)c1ccccc1S(=O)(=O)Nc1ccc(-c2nc3cc(NS(=O)(=O)c4ccccc4C(=O)O)ccc3o2)cc1
inactive: all assays above

O=S(=O)(Nc1ccc(-c2nc3cc(NS(=O)(=O)c4ccc(C(F)(F)F)cc4)ccc3o2)cc1)c1ccc(C(F)(F)F)cc1
inactive: all assays above

N#Cc1cccc(S(=O)(=O)Nc2ccc(-c3nc4cc(NS(=O)(=O)c5cccc(C#N)c5)ccc4o3)cc2)c1
inactive: all assays above

O=S(=O)(Nc1ccc(-c2nc3cc(NS(=O)(=O)c4ccc(Br)cc4)ccc3o2)cc1)c1ccc(Br)cc1
inactive: all assays above

O=S(=O)(Cc1ccccc1)Nc1ccc(-c2nc3cc(NS(=O)(=O)Cc4ccccc4)ccc3o2)cc1
inactive: all assays above

O=S(=O)(Nc1ccc(-c2nc3cc(NS(=O)(=O)c4ccc5nsnc5c4)ccc3o2)cc1)c1ccc2nsnc2c1
inactive: all assays above

O=S(=O)(Nc1ccc(-c2nc3cc(NS(=O)(=O)c4cccs4)ccc3o2)cc1)c1cccs1
inactive: all assays above

CS(=O)(=O)Nc1ccc(-c2nc3cc(NS(C)(=O)=O)ccc3o2)cc1
inactive: all assays above

O=S(=O)(Nc1ccc(-c2nc3cc(NS(=O)(=O)C(F)(F)F)ccc3o2)cc1)C(F)(F)F
inactive: all assays above

Cc1ccc(S(=O)(=O)Nc2ccc(-c3nc4ccc(NS(=O)(=O)c5ccc(C)cc5)cc4[nH]3)cc2)cc1
inactive: all assays above

COC(=O)c1ccc(S(=O)(=O)Nc2ccc(-c3nc4cc(NS(=O)(=O)c5ccc(C(=O)OC)cc5)ccc4o3)cc2)cc1
inactive: all assays above

O=S(=O)(Nc1ccc(-c2nc3cc(NS(=O)(=O)c4ccccc4Cl)ccc3o2)cc1)c1ccccc1Cl
inactive: all assays above

Nc1ccccc1S(=O)(=O)Nc1ccc(-c2nc3cc(NS(=O)(=O)c4ccccc4N)ccc3o2)cc1
inactive: all assays above

COc1ccccc1S(=O)(=O)Nc1ccc(-c2nc3cc(NS(=O)(=O)c4ccccc4OC)ccc3o2)cc1
inactive: all assays above

O=C(O)c1ccc(S(=O)(=O)Nc2ccc(-c3nc4cc(NS(=O)(=O)c5ccc(C(=O)O)cc5)ccc4o3)cc2)cc1
inactive: all assays above

O=c1ccc2cc(S(=O)(=O)Nc3ccc(-c4nc5cc(NS(=O)(=O)c6ccc7oc(=O)ccc7c6)ccc5o4)cc3)ccc2o1
inactive: all assays above

O=S(=O)(Nc1ccc(-c2nc3cc(NS(=O)(=O)c4ccccc4Br)ccc3o2)cc1)c1ccccc1Br
inactive: all assays above
